Results: paper PMC7970147 (Heliyon, 2021)

Legend:
DsOBP69a = molecular target: T1, DsOBP69a (Drosophila suzukii, UniProt A0AB39ZGK5); assay: Fluorescence competition binding assay with bis-ANS, recombinant DsOBP69a; settings: for binding to DsOBP69a (in words): fluorescence competition binding assay
T1 sequence (A0AB39ZGK5 25-148): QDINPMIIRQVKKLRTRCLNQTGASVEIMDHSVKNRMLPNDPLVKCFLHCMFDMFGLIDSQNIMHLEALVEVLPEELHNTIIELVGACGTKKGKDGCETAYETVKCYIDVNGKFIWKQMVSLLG
Outline: (§1)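 Recombinant D. suzukii OBP expressed in E. coli BL21(DE3) (pET-30a), recovered from inclusion bodies in 8 M urea, Ni-NTA purified, refolded and dialysed into 50 mM Tris-HCl pH 7.4. Protein (2 μmol L−1 final) plus bis-ANS was titrated with ligand (1 mmol L−1 methanol stock). Excitation was 295 nm, with a 300–550 nm scan. Ki = IC50/(1+[bis-ANS]/Kbis-ANS), with Kbis-ANS from a Scatchard plot.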

DsOBP76a = molecular target: T2, DsOBP76a (Drosophila suzukii, UniProt A0AB39ZCT4); assay: Fluorescence competition binding assay with bis-ANS, recombinant DsOBP76a; settings: for binding to DsOBP76a (in words): fluorescence competition binding assay
T2 sequence (A0AB39ZCT4 30-153): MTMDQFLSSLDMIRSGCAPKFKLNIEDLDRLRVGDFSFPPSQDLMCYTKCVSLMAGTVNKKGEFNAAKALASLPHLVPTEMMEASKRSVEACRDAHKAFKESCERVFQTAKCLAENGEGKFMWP
Outline: as §1

DsOBP59h = settings: ref Li et al., 2019; cited from earlier work
DmOBP69a = settings: ref Bentzur et al., 2018; cited from earlier work
DmOBP76a = settings: ref Billeter and Levine, 2015; cited from earlier work
OBP28a = settings: ref Gonzalez et al., 2019; cited from earlier work

binding to DsOBP69a (in words) (DsOBP69a)	binding to DsOBP76a (in words) (DsOBP76a)	Kd (DsOBP69a) [µM]	Kd (DsOBP76a) [µM]	Compound	affinity with DsOBP59h proteins (in words) (DsOBP59h)	also measured
not affinity	not affinity			CC[N+](CC)(CC(=O)Nc1c(C)cccc1C)Cc1ccccc1 [Denatonium benzoate]	not affinity	
		23.8	24.1	O=C1C[C@@H](c2ccc(O)cc2)Oc2cc(O)cc(O)c21 [Naringenin]		
do not bind	do not bind			CCCCCC/C=C\CCCCCCCCCCOC(C)=O [11-cis-Vaccenyl acetate]		binding to DmOBP69a (in words) (DmOBP69a): bind; binding to DmOBP76a (in words) (DmOBP76a): bind
		19.3		CCCCCC/C=C\CCCCCCCCCCCCCCC [(Z)-7-Tricosene]		
		20.4	7.76	O=c1ccc2ccccc2o1 [Coumarin]	high affinity	
		4.03	3.37	CC(=O)/C=C/C1=C(C)CCCC1(C)C [β-Ionone]		affinity with OBP28a (in words) (OBP28a): strong affinity

Compound	binding to DsOBP69a (in words) (DsOBP69a)	binding to DsOBP76a (in words) (DsOBP76a)	Kd (DsOBP69a) [µM]	Kd (DsOBP76a) [µM]	affinity with DsOBP59h proteins (in words) (DsOBP59h)	also measured
NC(=S)Nc1ccccc1 [N-Phenylthiourea]	not affinity	not affinity			not affinity	
COc1ccc2cc3[n+](cc2c1OC)CCc1cc2c(cc1-3)OCO2 [Berberine chloride]			7.21	7.64	high affinity	
